The subject of experiment [1] is Felis catus. The experiment in a line: Compound was evaluated for the inhibition of the cardioaccelerator nerve of the cat; I - inactive at a dose 4 umol/kg (n = 3). Type of experiment: functional, organism-based. A digest of the protocol: (§1)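 Cats were anaesthetised with pentobarbital sodium (30 mg/kg) injected into the thoracic cavity. The right cardioaccelerator nerve was isolated and stimulated through bipolar platinum electrodes at 2 Hz, 2-ms pulses and supramaximal voltage, usually for 30 s. Arterial pressure was recorded from the right femoral artery, and heart rate by cardiotachometer. The highest dose tested was 4 µmol/kg, with n = 3.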

For experiment [2], the species on record is Rattus norvegicus. Description: Compound was evaluated for inhibition of binding of [3H]dopamine to rat caudate tissue. Type of experiment: functional, organism-based.
The species entered for experiment [3] is Rattus norvegicus. The experiment in a line: Compound was evaluated for inhibition of binding of [3H]spiroperidol to rat caudate tissue. It counts as functional, organism-based.
The test system of experiment [4] is Felis catus. Description: Compound was evaluated for the inhibition of the cardioaccelerator nerve of the cat at a dose 4 umol/kg (n = 3). Type of experiment: functional. An outline of the steps:
as §1

Experiment [5] concerns Felis catus. Description: Compound was evaluated for the inhibition of the cardioaccelerator nerve of the cat at a dose 4 umol/kg. It counts as functional. A digest of the protocol:
as §1

pIC50: −log10 of the molar value. Calls of active or inactive are those of the source. No cut-off for these calls is given here.

Regarding `CCN1CCC[C@@H]2Cc3c(O)cc(O)cc3C[C@H]21`, the ED50 result in the experiment on Felis catus [1] is “inactive”. The results for the pIC50 in the experiment listed under Rattus norvegicus [2] and in the experiment listed under Rattus norvegicus [3] were 6.36 and 4.49, respectively.

With `CCCN1CCC[C@@H]2Cc3c(O)cc(O)cc3C[C@H]21`, the 50% effect level with Felis catus [4] (ED50) was put at a dose of 1.74 µmol/kg. Further, the results for the pIC50 in the experiment filed under Rattus norvegicus [2] and in the experiment listed under Rattus norvegicus [3] were 6.43 and 4.82, respectively.

Consider `Oc1cc(O)c2c(c1)[C@@H]1CCCN[C@H]1CC2`, for which the pIC50 in the experiment filed under Rattus norvegicus [2] was 6.00; in the experiment filed under Rattus norvegicus [3], 4.60.

Take `CCCN1CCC[C@H]2c3cc(O)cc(O)c3CC[C@H]21`: the ED50 in the experiment on Felis catus [5] is more than 4 µmol/kg. Also, the pIC50 was 5.77 in the experiment filed under Rattus norvegicus [2] and 4.96 in the experiment filed under Rattus norvegicus [3].

Take `Oc1cc(O)c2c(c1)[C@@H]1CCCN[C@@H]1CC2`: the pIC50 in the experiment listed under Rattus norvegicus [2] is 4.95; in the experiment listed under Rattus norvegicus [3], 3.95.

With `CCN1CCC[C@H]2c3cc(O)cc(O)c3CC[C@H]21`, the ED50 in the experiment on Felis catus [5] is more than 4 µmol/kg. Moreover, the pIC50 in the experiment listed under Rattus norvegicus [2] is 6.37; in the experiment listed under Rattus norvegicus [3], 5.00.

In the experiment on Felis catus [4], `CCN1CCC[C@@H]2c3cc(O)cc(O)c3CC[C@H]21` returned an ED50 of 0.0021 µmol/kg. The pIC50 is 7.05 in the experiment filed under Rattus norvegicus [2] and 5.62 in the experiment listed under Rattus norvegicus [3].

Take `Oc1cc(O)c2c(c1)C[C@H]1NCCC[C@@H]1C2`: in the experiment on Felis catus [1], the ED50 entry was “inactive”. Moreover, the pIC50 was 4.89 in the experiment filed under Rattus norvegicus [2] and 3.58 in the experiment filed under Rattus norvegicus [3].

`CN1CCc2cccc3c2[C@H]1Cc1ccc(O)c(O)c1-3` [APOMORPHINE] displayed an ED50 in the experiment with Felis catus [4] of 0.022 µmol/kg. This compound also showed a pIC50 in the experiment listed under Rattus norvegicus [3] of 5.96.

Regarding `CCCN1CCC[C@@H]2c3cc(O)cc(O)c3CC[C@H]21`, the 50% effect level in the experiment on Felis catus [4] (ED50) was put at a dose of 0.0047 µmol/kg. Besides, the negative-log IC50 (pIC50) was 7.40 in the experiment filed under Rattus norvegicus [2] and 6.00 in the experiment filed under Rattus norvegicus [3].

(Values after ChEMBL document CHEMBL1122567, “Conformationally restricted congeners of dopamine derived from octahydrobenzo[g]quinoline and octahydrobenzo[f]quinoline” (J Med Chem, 1984).)
